pIC50, pKd: −log10 of the molar value.
Key:
[1] = target: T1, Adenosine receptor A1 (Bos taurus, UniProt P28190); experiment: Binding affinity for adenosine A1 receptor as inhibition of [125-I]-labeled aminobenzyl adenosine binding to bovine brain membranes; type: cell membranes
T1 sequence (P28190 whole entry): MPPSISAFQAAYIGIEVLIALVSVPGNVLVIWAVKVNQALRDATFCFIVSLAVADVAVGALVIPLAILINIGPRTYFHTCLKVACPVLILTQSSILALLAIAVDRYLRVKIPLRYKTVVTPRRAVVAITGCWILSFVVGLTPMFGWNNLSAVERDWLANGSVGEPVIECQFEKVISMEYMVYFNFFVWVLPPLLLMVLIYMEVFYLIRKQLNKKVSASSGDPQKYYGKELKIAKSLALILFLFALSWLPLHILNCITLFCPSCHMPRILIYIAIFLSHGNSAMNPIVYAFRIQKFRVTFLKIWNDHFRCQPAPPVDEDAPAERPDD
Procedure, shortened: (§1)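 Bovine cerebral cortex membranes, pretreated with EDTA, at 0.5 mg protein/mL in 10 mM HEPES, 1 mM EDTA, 0.1 mM benzamidine, pH 7.4. Incubated 2-3 h at 21 °C, then filtered and washed with ice-cold 10 mM Tris-HCl pH 7.4. Nonspecific binding by 100 μM PIA, 1 mM theophylline or 1 μM IIIa.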

[2] = target: Adenosine A2 receptor (Homo sapiens, UniProt P29275+P29274); experiment: Inhibition of NECA binding to adenosine A2 receptor mediates reduced adenylate cyclase activity in human platelets
[3] = target: T1, Adenosine receptor A1; experiment: Displacement of [125-I]-labeled aminobenzyl adenosine binding to adenosine A1 receptor of bovine brain membranes; type: cell membranes; procedure, shortened: as §1
[4] = target: T2, Adenosine receptor A1 (Rattus norvegicus, UniProt P25099)
T2 sequence (P25099 whole entry): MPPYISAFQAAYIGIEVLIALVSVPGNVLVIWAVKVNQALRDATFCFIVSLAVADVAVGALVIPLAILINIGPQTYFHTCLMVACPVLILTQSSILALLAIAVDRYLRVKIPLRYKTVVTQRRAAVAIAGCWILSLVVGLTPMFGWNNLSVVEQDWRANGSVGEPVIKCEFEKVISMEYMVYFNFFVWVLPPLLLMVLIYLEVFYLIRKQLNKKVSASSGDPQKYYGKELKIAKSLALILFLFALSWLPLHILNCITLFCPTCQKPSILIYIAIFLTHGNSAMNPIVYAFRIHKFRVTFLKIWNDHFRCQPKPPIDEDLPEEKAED

[5] = target: T2, Adenosine receptor A1; experiment: Binding affinity to adenosine A1 receptor of rat brain membranes with 1 M NaCl by inhibition of [125-I]-IIIa binding
[6] = target: T1, Adenosine receptor A1; experiment: Binding affinity for adenosine A1 receptor using [125-I]-labeled aminobenzyl adenosine in bovine brain membranes; type: cell membranes; procedure, shortened: as §1

pKd [1]	Ki [2] [µM]	pKd [3]	pIC50 [4]	pIC50 [5]	pKd [6]	SMILES
6.02	5.3					CCCn1c(=O)n(Cc2ccc(N=[N+]=[N-])c(I)c2)c(=O)c2[nH]c(-c3ccc(OCC(=O)O)cc3)nc21
	20	5.51				CCCn1c(=O)n(CCc2ccc(N)c(I)c2)c(=O)c2[nH]c(-c3ccc(OCC(=O)O)cc3)nc21
	23	7.36	7.36	8.28		CCCn1c(=O)n(Cc2ccc(N)cc2)c(=O)c2[nH]c(-c3ccc(OCC(=O)O)cc3)nc21
	5.3	7.54				CCCn1c(=O)c2nc(-c3ccc(OCC(=O)O)cc3)[nH]c2n(CCc2ccc(N)c(I)c2)c1=O
	1	7.49	7.19	8.47		CCCn1c(=O)c2nc(-c3ccc(OCC(=O)O)cc3)[nH]c2n(Cc2ccc(N)cc2)c1=O
	11.5	7.22	7.43	8.47		CCCn1c(=O)c2nc(-c3ccc(OCC(=O)O)cc3)[nH]c2n(CCc2ccc(N)cc2)c1=O
	> 100	5.44				Nc1ccc(CCn2c(=O)c3nc(-c4ccc(OCC(=O)O)cc4)[nH]c3n(CCc3ccc(N)cc3)c2=O)cc1
	11.5	5.64				CCCn1c(=O)n(CCc2ccc(N)cc2)c(=O)c2[nH]c(-c3ccc(OCC(=O)O)cc3)nc21
	0.7	7.43	7.43	8.52		CCCn1c(=O)c2nc(-c3ccc(OCC(=O)O)cc3)[nH]c2n(Cc2ccc(N)c(I)c2)c1=O
5.54	12.3					CCCn1c(=O)n(CCc2ccc(N=[N+]=[N-])c(I)c2)c(=O)c2[nH]c(-c3ccc(OCC(=O)O)cc3)nc21
7.77						CCCn1c(=O)c2[nH]c(-c3ccc(OCC(=O)O)cc3)nc2n(CCC)c1=O
	1.8	6.80				CCCn1c(=O)n(Cc2ccc(N)c(I)c2)c(=O)c2[nH]c(-c3ccc(OCC(=O)O)cc3)nc21
	2.1				7.26	CCCn1c(=O)c2nc(-c3ccc(OCC(=O)O)cc3)[nH]c2n(Cc2ccc(N=[N+]=[N-])c(I)c2)c1=O
	5.4	7.62				CCCn1c(=O)c2nc(-c3ccc(OCC(=O)O)cc3)[nH]c2n(CCc2ccc(N=[N+]=[N-])c(I)c2)c1=O

Source: ChEMBL document CHEMBL1124076, “125I-labeled 8-phenylxanthine derivatives: antagonist radioligands for adenosine A1 receptors” (J Med Chem, 1988)
